Legend:
Substance-K receptor = biological target: T1, Substance-K receptor (Oryctolagus cuniculus, UniProt P79218); experiment: Functional potency against Tachykinin receptor 2 (NK2) in rabbit pulmonary artery assay; settings: read-out: pA2 (converted)
T1 sequence (P79218 whole entry): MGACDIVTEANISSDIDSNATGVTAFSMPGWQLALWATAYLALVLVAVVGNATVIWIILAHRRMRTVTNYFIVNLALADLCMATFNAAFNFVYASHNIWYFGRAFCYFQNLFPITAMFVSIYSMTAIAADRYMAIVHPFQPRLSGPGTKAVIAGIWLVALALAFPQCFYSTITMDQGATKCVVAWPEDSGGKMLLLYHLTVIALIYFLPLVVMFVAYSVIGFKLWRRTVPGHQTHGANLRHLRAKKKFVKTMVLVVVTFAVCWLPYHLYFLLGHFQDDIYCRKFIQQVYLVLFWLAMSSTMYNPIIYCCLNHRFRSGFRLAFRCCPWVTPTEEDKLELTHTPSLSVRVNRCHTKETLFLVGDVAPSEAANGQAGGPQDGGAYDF
Method in brief: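 Rabbit pulmonary artery preparation; antagonism of contractions evoked by the selective NK2 agonist [β-ala8]NKA(4–10); result expressed as pA2. Each determination n ≥ 2, every experiment run in triplicate.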

Homo sapiens = species: Homo sapiens; experiment: In vitro microsomal stability in human liver microsomes (HLM); type: functional

Compound	Kb (Substance-K receptor) [nM]	half-life (Homo sapiens) [min]
O=C(O)C1CCN(C2CN(CCC3(c4ccc(Cl)c(Cl)c4)CCC(=O)N(CC4CC4)C3)C2)CC1 (stereo not drawn)	0.398	–
O=C1CCC(CCN2CC(N3CCOC(c4ccccc4)C3)C2)(c2ccc(Cl)c(Cl)c2)CN1Cc1ccccc1 (stereo not drawn)	10	–
O=C1CCC(CCN2CC(N3C4CCC3CC(O)C4)C2)(c2ccc(Cl)c(Cl)c2)CN1Cc1ccccc1 (stereo not drawn)	0.631	–
CC(=O)NC1CCN(C2CN(CCC3(c4ccc(Cl)c(Cl)c4)CCC(=O)N(CC4CC4)C3)C2)CC1 (stereo not drawn)	15.8	–
CC(=O)N1CCN(C2CN(CCC3(c4ccc(Cl)c(Cl)c4)CCC(=O)N(Cc4ccccc4)C3)C2)CC1 (stereo not drawn)	1.58	–
O=C1CCC(CCN2CC(N3CCNCC3)C2)(c2ccc(Cl)c(Cl)c2)CN1CC1CC1 (stereo not drawn)	12.6	–
O=C1CC[C@](CCN2CC(N3CCOCC3)C2)(c2ccc(Cl)c(Cl)c2)CN1CC1CCCCC1	–	14
CCOC1CCN(C2CN(CCC3(c4ccc(Cl)c(Cl)c4)CCC(=O)N(CC4CC4)C3)C2)CC1 (stereo not drawn)	6.31	–
O=C1CCC(CCN2CC(N3CCC(O)CC3)C2)(c2ccc(Cl)c(Cl)c2)CN1Cc1ccccc1 (stereo not drawn)	0.0794	–
CS(=O)(=O)N1CCN(C2CN(CCC3(c4ccc(Cl)c(Cl)c4)CCC(=O)N(Cc4ccccc4)C3)C2)CC1 (stereo not drawn)	0.631	–
NC1CCN(C2CN(CCC3(c4ccc(Cl)c(Cl)c4)CCC(=O)N(CC4CC4)C3)C2)CC1 (stereo not drawn)	2	30
CS(=O)(=O)NC1CCN(C2CN(CCC3(c4ccc(Cl)c(Cl)c4)CCC(=O)N(CC4CC4)C3)C2)CC1 (stereo not drawn)	10	–
O=C1CCC(CCN2CC(N3CCS(=O)(=O)CC3)C2)(c2ccc(Cl)c(Cl)c2)CN1Cc1ccccc1 (stereo not drawn)	1.26	–
CN1CCN(C2CN(CCC3(c4ccc(Cl)c(Cl)c4)CCC(=O)N(Cc4ccccc4)C3)C2)CC1 (stereo not drawn)	15.8	–
O=C1CCC(CCN2CC(N3CCOCC3=O)C2)(c2ccc(Cl)c(Cl)c2)CN1Cc1ccccc1 (stereo not drawn)	2.51	–
Cc1ccccc1CN1CC(CCN2CC(N3CCOCC3)C2)(c2ccc(Cl)c(Cl)c2)CCC1=O (stereo not drawn)	0.501	–
CC(=O)NC1(c2ccccc2)CCN(C2CN(CCC3(c4ccc(Cl)c(Cl)c4)CCC(=O)N(CC4CC4)C3)C2)CC1 (stereo not drawn)	3.16	–
CNS(=O)(=O)N1CCN(C2CN(CCC3(c4ccc(Cl)c(Cl)c4)CCC(=O)N(CC4CC4)C3)C2)CC1 (stereo not drawn)	3.16	–
O=C1CCN(C2CN(CCC3(c4ccc(Cl)c(Cl)c4)CCC(=O)N(CC4CC4)C3)C2)CC1 (stereo not drawn)	1.26	–
CS(=O)(=O)N1CCN(C2CN(CCC3(c4ccc(Cl)c(Cl)c4)CCC(=O)N(CC4CC4)C3)C2)CC1 (stereo not drawn)	3.16	< 10
Cc1ccc(CN2CC(CCN3CC(N4CCOCC4)C3)(c3ccc(Cl)c(Cl)c3)CCC2=O)cc1 (stereo not drawn)	6.31	–
O=C1CC[C@@](CCN2CC(N3CCOCC3)C2)(c2ccc(Cl)c(Cl)c2)CN1CC1CCCCC1	631	84

Compound	Kb (Substance-K receptor) [nM]	half-life (Homo sapiens) [min]
O=C1CCC(CCN2CC(N3CCSCC3)C2)(c2ccc(Cl)c(Cl)c2)CN1Cc1ccccc1 (stereo not drawn)	1	–
O=C1CCC(CCN2CC(N3CC[S+]([O-])CC3)C2)(c2ccc(Cl)c(Cl)c2)CN1Cc1ccccc1 (stereo not drawn)	0.631	–
O=C1CCC(CCN2CC(N3CCOCC3)C2)(c2ccc(Cl)c(Cl)c2)CN1C1CCCCC1 (stereo not drawn)	0.126	< 10
NC(=O)N1CCN(C2CN(CCC3(c4ccc(Cl)c(Cl)c4)CCC(=O)N(CC4CC4)C3)C2)CC1 (stereo not drawn)	5.01	–
O=C1CCC(CCN2CC(N3CCC(O)C3)C2)(c2ccc(Cl)c(Cl)c2)CN1Cc1ccccc1 (stereo not drawn)	2	–
O=C1CCC(CCN2CC(N3CCOCC3)C2)(c2ccc(Cl)c(Cl)c2)CN1CC1CCCCC1 (stereo not drawn)	1.26	70
CN(CC(CCN1CCC(O)(c2ccccc2)CC1)c1ccc(Cl)c(Cl)c1)C(=O)c1ccccc1 (stereo not drawn)	0.316	< 10
O=C1CCC(CCN2CC(N3CCCOCC3)C2)(c2ccc(Cl)c(Cl)c2)CN1Cc1ccccc1 (stereo not drawn)	2	–
O=C1CCC(CCN2CC(N3CCOCC3)C2)(c2ccc(Cl)c(Cl)c2)CN1Cc1ccncc1 (stereo not drawn)	100	–
O=C1CCC(CCN2CC(N3CCCC(O)C3)C2)(c2ccc(Cl)c(Cl)c2)CN1Cc1ccccc1 (stereo not drawn)	2	–
CN(CCO)C1CN(CCC2(c3ccc(Cl)c(Cl)c3)CCC(=O)N(Cc3ccccc3)C2)C1 (stereo not drawn)	3.16	–
O=C1CCC(CCN2CC(N3CCOCC3)C2)(c2ccc(Cl)c(Cl)c2)CN1 (stereo not drawn)	> 10000	–
O=C1CCC(CCN2CC(N3CCOCC3)C2)(c2ccc(Cl)c(Cl)c2)CN1Cc1ccccc1 (stereo not drawn)	0.501	70
Cc1cccc(CN2CC(CCN3CC(N4CCOCC4)C3)(c3ccc(Cl)c(Cl)c3)CCC2=O)c1 (stereo not drawn)	2.51	–
O=C1CCC(CCN2CC(N3CCOCC3)C2)(c2ccc(Cl)c(Cl)c2)CN1Cc1ccc(F)cc1 (stereo not drawn)	20	–
NS(=O)(=O)N1CCN(C2CN(CCC3(c4ccc(Cl)c(Cl)c4)CCC(=O)N(CC4CC4)C3)C2)CC1 (stereo not drawn)	1.26	> 120
O=C1CCC(CCN2CC(N3CCNCC3)C2)(c2ccc(Cl)c(Cl)c2)CN1Cc1ccccc1 (stereo not drawn)	5.01	–
O=C1CCC(CCN2CCC(O)(c3ccccc3)CC2)(c2ccc(Cl)c(Cl)c2)CN1Cc1ccccc1 (stereo not drawn)	1.26	30
O=C1CCC(CCN2CC(N3CCC(O)CC3)C2)(c2ccc(Cl)c(Cl)c2)CN1CC1CC1 (stereo not drawn)	1.58	–
O=C1CCC(CCN2CC(N3CCOCC3)C2)(c2ccc(Cl)c(Cl)c2)CN1CC1CC1 (stereo not drawn)	7.94	120
CN(C)S(=O)(=O)N1CCN(C2CN(CCC3(c4ccc(Cl)c(Cl)c4)CCC(=O)N(CC4CC4)C3)C2)CC1 (stereo not drawn)	10	–
